The source made the active and inactive calls. The calls are words filed in the database; no cut-off is given here.
Tests used:
[1] = (§1) Acute toxicity in sc dosed mouse; assay type: organism-based; conditions: in vivo
[2] = tested on: Mus musculus; test: Analgesic activity in mouse assessed as inhibition of AcOH-induced writhing up to 22.5 mg/kg, sc; assay type: functional, organism-based; parameters: dose 22.5 mg/kg
[3] = tested on: Mus musculus; test: Analgesic activity in sc dosed mouse assessed as inhibition of AcOH-induced writhing; assay type: functional
[4] = tested on: Mus musculus; test: as §1; assay type: organism-based; conditions: in vivo
[5] = tested on: Oryctolagus cuniculus; test: Narcotic antagonist activity in rabbit assessed as inhibition of morphine-induced respiratory depression up to 1 mg/kg, iv; assay type: functional, organism-based; parameters: dose 1 mg/kg
Method in brief: (§2)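 Rabbits given test compound iv; read-out is antagonism of morphine-induced respiratory depression; expressed as AD50 in mg/kg or as % antagonism at a fixed dose.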

[6] = tested on: Oryctolagus cuniculus; test: Narcotic antagonist activity in iv dosed rabbit assessed as inhibition of morphine-induced respiratory depression; assay type: functional; method in brief: as §2
[7] = tested on: Mus musculus; test: Analgesic activity in mouse assessed as inhibition of AcOH-induced writhing up to 10 mg/kg, sc; assay type: functional, organism-based; parameters: dose 10 mg/kg
[8] = tested on: Rhesus monkey; test: Suppression of abstinence syndrome in morphine-dependent rhesus monkey at 8 mg/kg; assay type: functional, organism-based; parameters: dose 8 mg/kg; conditions: Macaca mulatta
[9] = tested on: Rhesus monkey; test: Narcotic antagonist activity in morphine-dependent rhesus monkey assessed as mild to moderate abstinence at 5 to 20 mg/kg; assay type: functional, organism-based; conditions: Macaca mulatta
Method in brief: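 Compound given to nonwithdrawn morphine-dependent monkeys; scored as precipitation of abstinence syndrome, with severity graded from mild to severe over the stated dose range.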

[10] = tested on: Mus musculus; test: Analgesic activity in sc dosed mouse by hot-plate method; assay type: functional
[11] = tested on: Oryctolagus cuniculus; test: Narcotic antagonist activity in rabbit assessed as inhibition of morphine-induced respiratory depression at 5 mg/kg, iv; assay type: functional; method in brief: as §2
[12] = tested on: Rhesus monkey; test: Suppression of abstinence syndrome in morphine-dependent rhesus monkey at 10 mg/kg; assay type: functional, organism-based; parameters: dose 10 mg/kg; conditions: Macaca mulatta
[13] = tested on: Rhesus monkey; test: Suppression of abstinence syndrome in morphine-dependent rhesus monkey at 5 mg/kg; assay type: functional, organism-based; parameters: dose 5 mg/kg; conditions: Macaca mulatta
[14] = tested on: Mus musculus; test: Analgesic activity in mouse by hot-plate method up to 100 mg/kg, sc; assay type: functional, organism-based; parameters: dose 100 mg/kg
[15] = Mus musculus, sc, read-out: ED50

## Br.CC1C2CCCC1(c1cccc(O)c1)C(C)N2C (racemic; 14)
[1]
  LD50: > 30 mg/kg

## Br.CC1N(C)C2CCCC1(c1ccccc1O)C2 (racemic)
[2]
  Activity: inactive
[1]
  LD50: > 100 mg/kg

## Br.CC1N(C)C2CCCC1(c1cccc(O)c1)C2 (racemic; 9)
[3]; [15]
  ED50: 4.9 mg/kg
[4]
  LD50: 113.5 mg/kg

## CCCCCCN1C2CCCC(c3cccc(O)c3)(C2)C1C.Cl (racemic)
[3]; [15]
  ED50: 0.27 mg/kg
[5]
  inhibition: inactive
[1]
  LD50: 25.4 mg/kg

## Br.CC1N(C)C2CCCC1(c1ccc(O)cc1)C2 (racemic)
[2]
  Activity: inactive
[1]
  LD50: > 100 mg/kg

## Cl.Oc1cccc(C23CCCC(C2)N(C/C=C/c2ccccc2)C3)c1 (racemic)
[2]
  Activity: inactive
[6]
  AD50: 0.96 mg/kg
[1]
  LD50: > 100 mg/kg

## C/C=C\N1CC[C@]23CCCC[C@H]2[C@H]1Cc1ccc(O)cc13.Cl
[6]
  AD50: 0.014 mg/kg

## C=CCN1CC[C@]23c4c5ccc(O)c4O[C@H]2[C@@H](O)C=C[C@H]3[C@H]1C5.Cl [NALORPHINE HYDROCHLORIDE]
[6]
  AD50: 0.16 mg/kg

## CC1C2CCCC1(c1cccc(O)c1)C(C)N2C (racemic; 14)
[7]
  Activity: inactive

## C=CCN1C2CCCC(c3cccc(O)c3)(C2)C1C.Cl (racemic)
[3]; [15]
  ED50: 22.5 mg/kg
[6]
  AD50: 0.17 mg/kg
[1]
  LD50: > 30 mg/kg

## CCCCCCN1CC2(c3cccc(O)c3)CCCC1C2.Cl (racemic)
[3]; [15]
  ED50: 17.5 mg/kg
[1]
  LD50: > 100 mg/kg

## Cl.O=C(CCN1CC2(c3cccc(O)c3)CCCC1C2)c1ccccc1 (racemic)
[3]; [15]
  ED50: 10.1 mg/kg
[1]
  LD50: 184 mg/kg

## CC(=O)Oc1cccc(C23CCCC(C2)N(C)C3C)c1 (racemic)
[8]
  Activity: inactive

## CN1C[C@@]2(c3cccc(O)c3)CCC[C@@H]1C2
[9]
  Activity: Active
[10]; [15]
  ED50: 20 mg/kg
[2]
  Activity: inactive
[11]
  inhibition in vivo at 5 mg/kg: 41%
[12]
  Activity: inactive
[1]
  LD50: 156 mg/kg

## Br.Oc1cccc(C23CCCC(C2)NC3)c1 (racemic)
[2]
  Activity: inactive
[1]
  LD50: > 100 mg/kg

## Br.COc1cccc(C23CCCC(C2)N(C)C3)c1 (racemic)
[3]; [15]
  ED50: 8.6 mg/kg
[1]
  LD50: 31.2 mg/kg

## CC(=O)Oc1cccc(C23CCCC(C2)N(C)C3C)c1 (single isomer, unassigned; (-))
[9]
  Activity: Active
[2]
  Activity: inactive
[13]
  Activity: inactive
[14]
  Activity: inactive

## CCCCCN1C2CCCC(c3cccc(O)c3)(C2)C1C.Cl (racemic)
[3]; [15]
  ED50: 1.5 mg/kg
[11]
  inhibition: inactive
[1]
  LD50: 36.7 mg/kg

## Br.COc1cccc(C23CCCC(C2)NC3C)c1 (racemic)
[2]
  Activity: inactive
[1]
  LD50: > 100 mg/kg

## CC(=O)Oc1cccc(C23CCCC(C2)N(C)C3C)c1.Cl (racemic)
[3]
  ED50: 2.9 mg/kg
[10]; [15]
  ED50: 3.5 mg/kg
[1]
  LD50: 123 mg/kg

## CC(=O)Oc1cccc(C23CCCC(C2)N(C)C3C)c1.Cl (single isomer, unassigned; (-))
[4]
  LD50: 113.5 mg/kg

## Br.CC1N(C)C2CCCC1(c1cc(O)cc(O)c1)C2 (racemic)
[2]
  Activity: inactive
[1]
  LD50: > 100 mg/kg

## Br.COc1cccc(C23CCCC(C2)N(C)C3C)c1 (racemic)
[3]; [15]
  ED50: 6.1 mg/kg
[1]
  LD50: 25.9 mg/kg

## CN1CC[C@]23c4c5ccc(O)c4O[C@H]2[C@@H](O)C=C[C@H]3[C@H]1C5.Cl [MORPHINE HYDROCHLORIDE]
[3]; [15]
  ED50: 0.8 mg/kg
[10]; [15]
  ED50: 1.2 mg/kg

## Br.CCCCCC(=O)Oc1cccc(C23CCCC(C2)N(C)C3C)c1 (racemic)
[3]; [15]
  ED50: 12.3 mg/kg
[1]
  LD50: 156 mg/kg

## Cl.O=C(CCCN1CC2(c3ccccc3)CCCC1C2)c1ccc(F)cc1 (racemic)
[3]; [15]
  ED50: 4.1 mg/kg
[1]
  LD50: > 200 mg/kg

## Br.CCC1N(C)C2CCCC1(c1cccc(OC(C)=O)c1)C2 (racemic)
[3]; [15]
  ED50: 10.1 mg/kg
[10]; [15]
  ED50: 9.9 mg/kg
[1]
  LD50: 55.1 mg/kg

## CN1CC2(c3ccccc3)CCCC1C2.Cl (racemic)
[3]; [15]
  ED50: 22.8 mg/kg
[1]
  LD50: > 30 mg/kg

## Br.CCC(=O)Oc1cccc(C23CCCC(C2)N(C)C3C)c1 (racemic)
[3]; [15]
  ED50: 2.3 mg/kg
[10]; [15]
  ED50: 9.9 mg/kg
[1]
  LD50: 114 mg/kg

## CC(=O)Oc1cccc(C23CCCC(C2)N(C)C3C)c1.Cl (single isomer, unassigned; (+))
[3]; [15]
  ED50: 2.4 mg/kg
[10]
  ED50: 3.6 mg/kg
[4]
  LD50: 129.5 mg/kg

## O=C(O)C(=O)O.c1ccc(CCN2CC3(c4ccccc4)CCCC2C3)cc1 (racemic)
[2]
  Activity: inactive
[1]
  LD50: > 100 mg/kg

## CC1C2CCCC1(c1cccc(O)c1)C(C)N2C (racemic; 16)
[7]
  Activity: inactive

From ChEMBL document CHEMBL3244161, “Azabicycloalkanes as analgetics. 3. Structure-activity relationships of 1-phenyl-6-azabicyclo[3.2.1]octanes and absolute stereochemistry of (+)-1-(3-hydroxyphenyl)-6-methyl-6-azabicyclo[3.2.1]octane and its 7-endo-methyl derivative” (J Med Chem, 1977)
